SMILES strings stand for the structures.

Test [1] concerns the target Matrix metalloproteinase-9 (Homo sapiens, UniProt P14780). The test is described as follows: Inhibition of recombinant human MMP9 (Phe107 to Pro449 residues) expressed in Escherichia coli using Ac-Pro-Leu-Gly-S-Leu-Leu-Gly-OEt as substrate after 1 hr measured at 1 min time interval for 30 mins by microplate photometric method. An outline of the steps: (§1)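 Commercial MMP kits; compound preincubated with enzyme before chromogenic substrate was added. Reactions at 37 °C for 1 h, with at least six inhibitor concentrations in triplicate. Absorbance at 410 nm read every 1 min for 30 min. NNGH used as reference inhibitor. IC50 taken from semi-logarithmic dose-response plots.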

The target in test [2] is Macrophage metalloelastase (Homo sapiens, UniProt P39900). In words: Inhibition of recombinant human MMP12 (Phe99 to Leu271 residues) expressed in Escherichia coli using Ac-Pro-Leu-Gly-S-Leu-Leu-Gly-OEt as substrate after 1 hr measured at 1 min time interval for 30 mins by microplate photometric method. The procedure, abridged:
as §1

The subject of test [3] is A549. In words: Cytotoxicity against human A549 cells assessed as reduction in cell viability after 48 hrs by MTT assay. The test is classed as functional, cell-based. The note with it: A549, 48 h. The procedure, abridged: (§2)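 A549, MDA-MB-231, K562, U937 and PBMC (PBMC from healthy donors) seeded at 1×10^3 cells/well and left 24 h, then exposed to compounds for 48 h at 37 °C, 5% CO2. Adherent lines were grown in DMEM, the others in RPMI-1640 with 10% heat-inactivated FBS. MTT read-out; viability expressed as % of untreated control. IC50 taken as the concentration giving 50% viability loss.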
A general note: Tetrazolium assays rely on reduction of a dye to a coloured formazan, in cell work by metabolically active cells.

For test [4], the system named is U-937. The test is described as follows: Cytotoxicity against human U937 cells assessed as reduction in cell viability after 48 hrs by MTT assay. The test is classed as functional, cell-based. Conditions: U-937, 48 h. An outline of the steps:
as §2

Test [5] relates to PBMC. In words: Cytotoxicity against human PBMC assessed as reduction in cell viability after 48 hrs by MTT assay. The test is classed as cell-based. The procedure, abridged:
as §2

The subject of test [6] is K562. The test is described as follows: Cytotoxicity against human K562 cells assessed as reduction in cell viability after 48 hrs by MTT assay. Type of test: functional, cell-based. The note with it: K562, 48 h. The procedure, abridged:
as §2

In test [7] the test system is MDA-MB-231. In words: Cytotoxicity against human MDA-MB-231 cells assessed as reduction in cell viability after 48 hrs by MTT assay. Conditions: MDA-MB-231, 48 h. Type of test: functional, cell-based. The procedure, abridged: as §2
Test [8] deals with Matrix metalloproteinase-14 (Homo sapiens, UniProt P50281). In words: Inhibition of recombinant human MMP14 (Tyr112 to Arg298 residues) expressed in Escherichia coli using Ac-Pro-Leu-Gly-S-Leu-Leu-Gly-OEt as substrate after 1 hr measured at 1 min time interval for 30 mins by microplate photometric method. An outline of the steps: as §1
In test [9] the target is T1, Interstitial collagenase (Homo sapiens, UniProt P03956).
T1 sequence (P03956 whole entry): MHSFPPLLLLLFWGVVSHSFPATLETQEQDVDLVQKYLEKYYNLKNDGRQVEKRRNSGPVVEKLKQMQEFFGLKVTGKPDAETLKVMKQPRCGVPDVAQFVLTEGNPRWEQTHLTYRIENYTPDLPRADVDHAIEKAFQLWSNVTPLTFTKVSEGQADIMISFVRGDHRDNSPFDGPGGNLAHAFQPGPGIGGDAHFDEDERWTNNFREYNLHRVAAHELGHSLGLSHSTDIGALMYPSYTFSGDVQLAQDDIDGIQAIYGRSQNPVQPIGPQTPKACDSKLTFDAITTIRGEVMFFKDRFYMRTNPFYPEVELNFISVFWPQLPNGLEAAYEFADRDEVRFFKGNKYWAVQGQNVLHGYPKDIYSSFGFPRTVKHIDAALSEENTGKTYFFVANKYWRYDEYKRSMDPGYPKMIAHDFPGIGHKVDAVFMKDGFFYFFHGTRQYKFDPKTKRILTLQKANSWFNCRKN
The test is described as follows: Inhibition of recombinant human MMP1 (Phe100 to Gln268 residues) using Ac-Pro-Leu-Gly-S-Leu-Leu-Gly-OEt as substrate after 1 hr measured at 1 min time interval for 30 mins by microplate photometric method. The procedure, abridged:
as §1

Test [10] deals with MMP-2/MMP-9 (Homo sapiens) (UniProt P08253+P14780). The test is described as follows: Selectivity ratio of IC50 for recombinant human MMP9 (Phe107 to Pro449 residues) expressed in Escherichia coli to IC50 for recombinant human MMP2 (Tyr110 to Asp452 residues).
The target of test [11] is 72 kDa type IV collagenase (Homo sapiens, UniProt P08253). The test is described as follows: Inhibition of recombinant human MMP2 (Tyr110 to Asp452 residues) using Ac-Pro-Leu-Gly-S-Leu-Leu-Gly-OEt as substrate after 1 hr measured at 1 min time interval for 30 mins by microplate photometric method. The procedure, abridged: as §1
Test [12] addresses Neutrophil collagenase (Homo sapiens, UniProt P22894). The test is described as follows: Inhibition of recombinant human MMP8 (Phe99 to Gln269 residues) expressed in Escherichia coli using Ac-Pro-Leu-Gly-S-Leu-Leu-Gly-OEt as substrate after 1 hr measured at 1 min time interval for 30 mins by microplate photometric method. The procedure, abridged:
as §1

Chain of Matrix metalloproteinase-9 (P14780 whole entry): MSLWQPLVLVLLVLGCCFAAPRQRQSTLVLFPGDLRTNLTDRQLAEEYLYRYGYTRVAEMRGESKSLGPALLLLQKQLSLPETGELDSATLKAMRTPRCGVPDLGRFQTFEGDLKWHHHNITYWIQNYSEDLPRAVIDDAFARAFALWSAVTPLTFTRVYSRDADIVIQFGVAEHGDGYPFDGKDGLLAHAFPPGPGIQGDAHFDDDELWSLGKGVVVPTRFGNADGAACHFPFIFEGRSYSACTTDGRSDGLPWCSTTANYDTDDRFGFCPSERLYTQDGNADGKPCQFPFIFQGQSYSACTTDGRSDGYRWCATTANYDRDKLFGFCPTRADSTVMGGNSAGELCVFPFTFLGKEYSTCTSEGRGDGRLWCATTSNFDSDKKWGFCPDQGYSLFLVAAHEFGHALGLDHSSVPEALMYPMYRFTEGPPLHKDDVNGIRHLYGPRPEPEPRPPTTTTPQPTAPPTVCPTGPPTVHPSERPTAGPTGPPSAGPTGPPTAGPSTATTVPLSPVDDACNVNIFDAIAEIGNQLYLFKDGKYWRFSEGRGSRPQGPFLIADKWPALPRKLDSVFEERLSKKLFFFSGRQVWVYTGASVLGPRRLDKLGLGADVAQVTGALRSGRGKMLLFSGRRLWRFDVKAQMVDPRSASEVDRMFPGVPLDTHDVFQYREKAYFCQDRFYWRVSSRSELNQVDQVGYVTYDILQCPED
Chain of Macrophage metalloelastase (P39900 whole entry): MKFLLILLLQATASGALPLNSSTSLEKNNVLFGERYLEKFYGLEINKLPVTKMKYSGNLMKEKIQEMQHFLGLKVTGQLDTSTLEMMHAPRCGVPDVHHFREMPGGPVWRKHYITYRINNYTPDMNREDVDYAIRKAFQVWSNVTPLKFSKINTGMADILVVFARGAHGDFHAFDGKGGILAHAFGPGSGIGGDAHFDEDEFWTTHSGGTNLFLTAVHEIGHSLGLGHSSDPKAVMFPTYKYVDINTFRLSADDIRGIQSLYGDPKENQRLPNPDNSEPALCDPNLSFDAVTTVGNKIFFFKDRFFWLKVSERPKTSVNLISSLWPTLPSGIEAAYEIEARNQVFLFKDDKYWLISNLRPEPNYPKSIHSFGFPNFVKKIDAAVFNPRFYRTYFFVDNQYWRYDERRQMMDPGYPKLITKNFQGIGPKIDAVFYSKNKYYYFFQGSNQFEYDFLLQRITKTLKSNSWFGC
Chain of Neutrophil collagenase (P22894 whole entry): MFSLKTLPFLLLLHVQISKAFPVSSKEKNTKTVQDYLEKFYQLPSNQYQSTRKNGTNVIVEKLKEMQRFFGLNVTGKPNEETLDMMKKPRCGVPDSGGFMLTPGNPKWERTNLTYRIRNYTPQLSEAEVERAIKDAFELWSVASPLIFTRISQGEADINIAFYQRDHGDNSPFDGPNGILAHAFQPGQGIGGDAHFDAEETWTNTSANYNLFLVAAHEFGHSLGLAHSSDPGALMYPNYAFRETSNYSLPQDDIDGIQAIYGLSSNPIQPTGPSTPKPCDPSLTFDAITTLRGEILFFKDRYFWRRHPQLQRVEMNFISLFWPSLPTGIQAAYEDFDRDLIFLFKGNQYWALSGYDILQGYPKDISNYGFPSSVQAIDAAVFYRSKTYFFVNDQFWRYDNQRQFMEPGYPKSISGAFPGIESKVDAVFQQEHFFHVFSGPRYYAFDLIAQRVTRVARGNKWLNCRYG
Chain of 72 kDa type IV collagenase (P08253 whole entry): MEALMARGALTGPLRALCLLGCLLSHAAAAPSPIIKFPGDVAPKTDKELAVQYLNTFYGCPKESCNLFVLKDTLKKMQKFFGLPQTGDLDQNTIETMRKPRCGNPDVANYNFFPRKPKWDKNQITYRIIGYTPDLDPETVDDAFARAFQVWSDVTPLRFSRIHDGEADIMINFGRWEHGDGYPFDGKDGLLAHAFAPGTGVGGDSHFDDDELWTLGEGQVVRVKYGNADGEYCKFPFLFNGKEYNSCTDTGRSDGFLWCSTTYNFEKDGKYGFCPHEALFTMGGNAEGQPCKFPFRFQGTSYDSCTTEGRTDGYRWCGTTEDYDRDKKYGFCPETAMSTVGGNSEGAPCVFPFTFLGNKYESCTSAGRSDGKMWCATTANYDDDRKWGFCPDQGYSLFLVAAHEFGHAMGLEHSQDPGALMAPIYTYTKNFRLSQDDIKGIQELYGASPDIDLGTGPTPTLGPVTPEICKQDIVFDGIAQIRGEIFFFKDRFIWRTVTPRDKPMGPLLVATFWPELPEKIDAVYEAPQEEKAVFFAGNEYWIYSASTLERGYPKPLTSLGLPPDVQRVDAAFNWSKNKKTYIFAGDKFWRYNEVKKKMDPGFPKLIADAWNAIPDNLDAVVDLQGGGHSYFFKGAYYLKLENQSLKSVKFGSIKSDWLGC

The IC50 is the point on the concentration scale where inhibition reaches its midpoint. For the molecule `CNC(=O)CC[C@H](NS(=O)(=O)c1ccc([N+](=O)[O-])cc1)C(=O)O`, the IC50 in test [1] was 7.5 µM; in test [2] it was above 500 µM; in test [3], above 500 µM; in [4], above 500 µM; in test [5] it was above 1000 µM; in test [6] it was above 500 µM. In addition, the IC50 in [7] is above 500 µM; in test [8], above 500 µM; in test [9], above 500 µM; in test [11] it was 2.85 µM; in test [12] it was 401 µM. In addition, in test [10], the Ratio IC50 was found to be 2.63.
With `CC(C)NC(=O)CC[C@H](NS(=O)(=O)c1ccc([N+](=O)[O-])cc1)C(=O)O`, the IC50 in test [1] was 5.97 µM; in [2], 493 µM; in test [3], above 500 µM; in test [4], 95.1 µM; in test [5], above 1000 µM; in test [6] it was 19.8 µM. In addition, the IC50 is above 500 µM in [7]; 301 µM in test [8]; above 500 µM in test [9]; 2.12 µM in test [11]; above 500 µM in test [12]. In addition, the Ratio IC50 in test [10] came out at 2.82.
As for `NC(=O)CC[C@H](NS(=O)(=O)c1ccc([N+](=O)[O-])cc1)C(=O)O`, the IC50 in test [1] was 7 µM; in [2] it was 100 µM; in test [3], above 500 µM; in test [4], above 500 µM; in [5], above 1000 µM; in test [6] it was above 500 µM. Also, the half-maximal inhibitory concentration (IC50) in test [7] is above 500 µM; in [8], 76.3 µM; in [9], above 500 µM; in test [11], 1.65 µM; in test [12] it was 199 µM. In addition, the Ratio IC50 in test [10] worked out at 4.24.
For `CCNC(=O)CC[C@H](NS(=O)(=O)c1ccc([N+](=O)[O-])cc1)C(=O)O`, the IC50 in test [1] is 4.8 µM; in [2], 109 µM; in test [3], 221 µM; in test [4] it was 89.4 µM; in test [5], above 1000 µM; in [6] it was above 500 µM. The half-inhibitory concentration (IC50) is above 500 µM in test [7]; 87.1 µM in [8]; above 500 µM in test [9]; 5.34 µM in test [11]; 298 µM in test [12].
`O=C(CC[C@H](NS(=O)(=O)c1ccc([N+](=O)[O-])cc1)C(=O)O)NCc1ccccc1`: the concentration for half-maximal inhibition (IC50) in test [1] was 6.37 µM; in test [2], 95.2 µM; in [3], 343 µM; in [4], 102 µM; in test [5], above 1000 µM; in test [6] it was 23.4 µM. Further, the IC50 in test [7] is 175 µM; in test [8] it was 109 µM; in test [9], above 500 µM; in test [11], 0.21 µM; in test [12] it was 173 µM. Also, the Ratio IC50 in test [10] is above 25.
With `CC(C)CNC(=O)CC[C@H](NS(=O)(=O)c1ccc([N+](=O)[O-])cc1)C(=O)O`, the IC50 in test [1] was 5.14 µM; in [2] it was above 500 µM; in test [3] it was above 500 µM; in test [4], 93.8 µM; in [5] it was above 1000 µM; in test [6], 42.5 µM. For the same molecule, the IC50 was above 500 µM in test [7]; 309 µM in test [8]; above 500 µM in [9]; 8.52 µM in test [11]; 483 µM in [12].
In the case of `CCCCNC(=O)CC[C@H](NS(=O)(=O)c1ccc([N+](=O)[O-])cc1)C(=O)O`, the IC50 in [1] is 6.36 µM; in [2] it was 198 µM; in test [3], 276 µM; in [4], 94 µM; in test [5], above 1000 µM; in test [6], 19.7 µM. For the same molecule, the IC50 in test [7] was above 500 µM; in [8], 111 µM; in test [9], above 500 µM; in test [11], 4.07 µM; in test [12], 346 µM.

(Values after ChEMBL document CHEMBL4130487, “A pentanoic acid derivative targeting matrix metalloproteinase-2 (MMP-2) induces apoptosis in a chronic myeloid leukemia cell line” (Eur J Med Chem, 2017).)
